ERAP1 HTS inh – inhibitors of human ERAP1 aminopeptidase; actives 0.15% (n = 340,000); Q9NZ08; recombinant ERAP1, Leu-AMC fluorescence, 60 min; AID 652197; inhibition, % at 10.7 µM;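 active = mean replicate inhibition of at least 30%, or all replicates individually reaching that 30% level; inactive = mean below 30% and not every replicate reaching it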;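 note: 0% = neutral control wells and 100% = L-leucinethiol positive control wells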
miR122 inh – miR-122 inhibition in Huh7 cells; Huh7 miR-122 Renilla luciferase sensor, 48 h; neutral wells = 0, positive control = 100; activation (reporter increase), % at 12.5 µM; actives 0.3% (n = 340,000);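 active = mean replicate activation score at least 90 and every replicate individually at or above 90; inconclusive = only one of the two criteria met; inactive = neither criterion met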;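 note: higher luciferase means less miR-122 activity so hits act as miR-122 inhibitors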
MLL AF4-AF9 inh – MLL-AF4/AF9 protein interaction inhibition | P42568 | AlphaScreen, biotin-AF4 peptide binding to FLAG-AF9 | inhibition, % at 10 µM | actives 0.47% (n = 350,000) | AID 651704;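 active = every replicate reaching a set inhibition limit, whatever the replicate mean, cut at about 25% in these data; inconclusive = mean inhibition reaches that limit but some replicates miss it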;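 note: 0% = plate neutral control median and 100% = total signal loss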
Target sequence (P42568 whole entry, looked up): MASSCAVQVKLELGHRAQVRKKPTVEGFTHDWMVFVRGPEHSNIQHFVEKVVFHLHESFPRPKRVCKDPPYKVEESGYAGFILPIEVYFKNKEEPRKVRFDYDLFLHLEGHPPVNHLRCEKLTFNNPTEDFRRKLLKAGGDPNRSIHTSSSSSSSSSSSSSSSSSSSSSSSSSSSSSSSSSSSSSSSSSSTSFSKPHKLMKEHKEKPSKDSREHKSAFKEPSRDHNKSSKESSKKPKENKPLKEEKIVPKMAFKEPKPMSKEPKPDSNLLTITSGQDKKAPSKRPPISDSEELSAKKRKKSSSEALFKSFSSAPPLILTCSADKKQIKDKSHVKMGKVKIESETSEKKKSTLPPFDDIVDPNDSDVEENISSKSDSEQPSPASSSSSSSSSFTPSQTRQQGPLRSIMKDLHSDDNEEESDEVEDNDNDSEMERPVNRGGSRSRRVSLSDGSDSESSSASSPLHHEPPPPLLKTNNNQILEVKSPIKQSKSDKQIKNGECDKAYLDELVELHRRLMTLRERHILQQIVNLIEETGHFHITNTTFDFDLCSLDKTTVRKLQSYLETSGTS
S100A4 MyoIIA – S100A4-myosin IIA interaction inhibition; P26447; actives 0.14% (n = 360,000); S100A4/TAMRA-MyoIIA peptide fluorescence polarization; inhibition, % at 10.7 µM;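 active = mean inhibition of at least 70% across replicates, with every replicate also reaching that level; inconclusive = mean inhibition reaches 70% but some replicates fall short; inactive = mean inhibition below 70%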
Target sequence (P26447 whole entry, looked up): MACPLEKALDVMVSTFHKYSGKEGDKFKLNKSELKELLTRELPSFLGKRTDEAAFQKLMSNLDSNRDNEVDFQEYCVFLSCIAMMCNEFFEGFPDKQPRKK
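Material: S100A4 monomer protein / Buffer or medium: 50 mM HEPES pH 7.2, 10 mM CaCl2, 100 mM KCl / Times: 5 min incubation before reading / Benchmarks: neutral control DMSO, positive control TFP / Reagent: labelled myosin peptide probe, 5 nM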
Rtt109 Vps75 – inhibitors of Candida albicans Rtt109/Vps75 histone acetyltransferase | purified Rtt109/Vps75, ThioGlo CoA-SH fluorescence, 4 h | inhibition, % at 34.9 µM | actives 0.16% (n = 330,000);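 active = inhibition of at least 50% in every replicate; inconclusive = best replicate reaches 50% inhibition but some replicates fall short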
Starred values were filed as active, the others as inactive; i = inactive; ? = inconclusive; . = not tested or not shown; ! = a repeat was not active; [ ] = remark or other dose. A selection: hits, their analogues and other compounds. The true share with any hit is near 0.86%.

SMILES	ERAP1 HTS inh	miR122 inh	MLL AF4-AF9 inh	S100A4 MyoIIA	Rtt109 Vps75
CCS(=O)(=O)Nc1ccc2c(c1)C(=O)N(C)C[C@H](OC)[C@@H](C)CN(C(=O)COC)[C@@H](C)CO2	-2.4	.	-4.7	-5.0	.
N=c1c(C(=O)NCCN2CCOCC2)cc2c(=O)n3ccccc3nc2n1CCc1ccccc1	50.9*	-1.3	-1.4	13.2	-36.5
Cc1cc(C)cc(NS(=O)(=O)c2cc(Br)cnc2N)c1	2.4	97.7*	-0.8	-0.5	5.0
CN(Cc1ccccc1)C(=O)c1ncn(C)c1C(=O)N(C)Cc1ccccc1	30.8*	-4.9	-5.7	56.7	-2.6
Cc1noc(C)c1NC(=O)N(C)C[C@H]1Oc2cc(C#CCC3CCCC3)ccc2S(=O)(=O)N([C@H](C)CO)C[C@H]1C	1.2	-10.0[16.7 µM]	37.3*	10.0	.
CC(C)(C)c1ccc(NC(=S)NCCc2ccccn2)cc1	7.7	.	.	-0.1	-3.3
CC(=O)Nc1ccc(/C=N/NS(=O)(=O)c2cc(C)ccc2C)cc1	-2.4	463.8*	3.0	1.1	35.3
CC(=O)N1CCN(S(=O)(=O)c2cccc(C(=O)N(Cc3ccccc3)c3ccc(C)cc3)c2)CC1	0.2	3.0	6.6	-4.0	34.5
COc1ccc2c3c([nH]c2c1)[C@H](CO)N(C(=O)Nc1cccc(F)c1)CC31CN(CC2CC2)C1	2.3	.	28.9*	11.9	.
CC(=O)Nc1ccc(S(=O)(=O)Nc2ccc(S(=O)(=O)N3CCCCCC3)cc2)cc1	.	20.7	.	.	-19.8
COc1cccc(-c2cnc(C(O)c3ccc(F)c(C)c3)[nH]2)c1 (stereo unspecified)	0.3	9.9	6.2	0.1	.
COc1ccccc1/C=C/C=C1\Oc2c(ccc(O)c2CN(C)C)C1=O	0.2	13.8	.	-5.2	-7.7
Cc1cc(OC(=O)c2cc([N+](=O)[O-])ccc2Cl)c([N+](=O)[O-])c(=O)[nH]1	-3.8	-3.9	47.3*	7.6	-5.9
COCCCNS(=O)(=O)c1ccc(OC)c(Cl)c1Cl	-1.4	16.2	-22.0	-1.4	-6.4
O=C(CSc1nc2ccccc2[nH]1)NC1CCCC1	0.7	.	-0.7	-5.0	-3.2
CC(=O)c1cccc(NC(=S)N2CCc3ccccc32)c1	-2.4	.	-1.4	1.4	5.0
CC(C)CN(C(=O)c1cccc(S(=O)(=O)N2CCN(Cc3ccccc3)CC2)c1)C1CCS(=O)(=O)C1 (stereo unspecified)	1.4	-3.5	27.7*	-1.7	8.2
CC(=O)Nc1cc(S(=O)(=O)Nc2cccc(C)c2)c(C)cc1C	.	144.4*	.	.	2.5
CC(=O)c1cccc(NC(=O)NCc2cccs2)c1	.	103.3*	.	.	8.6
O=C(COc1ccc(S(=O)(=O)NC2CCCCC2)cc1)NC1CCCCC1	.	86.1	.	.	7.9
COc1ccc(CCNS(=O)(=O)c2ccc(N3CCCC3=O)cc2)cc1	.	17.4	.	.	-10.0
C[C@@H](NC(=O)C[C@@H]1CC[C@H](NC(=O)C2CCC2)[C@H](CO)O1)c1ccccc1	-0.7	.	0.6	106.5*	.
CCN(CC)C(=O)c1ncn(C)c1C(=O)N(CC)CC	107.3*	-4.4	-4.7	-5.5	-1.2
CCNC(=S)NNC(=O)C1CCCCC1	.	140.5*	.	.	4.9
CCN(CC)CCCCN1c2ccccc2Sc2ccccc21	3.8	-6.8	25.4*	0.3	-10.3
SMILES	ERAP1 HTS inh	miR122 inh	MLL AF4-AF9 inh	S100A4 MyoIIA	Rtt109 Vps75
C[C@@H]1CCCCO[C@H](CN(C)S(=O)(=O)c2cccs2)[C@@H](C)CN([C@@H](C)CO)C(=O)c2cc(NC(=O)CCCN(C)C)ccc2O1	-0.6	3.8[16.7 µM]	4.0	2.8	.
CCC(=O)N(C)C[C@@H]1Oc2cc(C#CCN(C)C)ccc2S(=O)(=O)N([C@@H](C)CO)C[C@@H]1C	2.3	-3.7[16.7 µM]	-1.0	2.8	.
Cc1ccc(S(=O)(=O)N(C)C[C@H]2Oc3ncc(-c4ccccc4)cc3C(=O)N([C@H](C)CO)C[C@H]2C)cc1	-0.3	-10.7[16.7 µM]	-8.9	2.6	.
O=C(CN(Cc1ccccc1)C(=O)CCC(=O)Nc1nccs1)NCc1ccccc1	-2.2	-5.4	43.2*	-0.1	-12.8
O=c1oc2c(CN3CCN(CCO)CC3)c(O)ccc2cc1-c1ccccn1	98.5*	-0.1	-0.7	-5.0	i
COc1cc(-c2noc(C)c2/C=C/c2ccc(C(=O)O)cc2)cc(OC)c1OC	41.9*	-4.4	-2.7	-1.1	-1.7
CO[C@@H]1CN(C)C(=O)c2ccc(NS(=O)(=O)c3cccc(F)c3)cc2OC[C@H](C)NC[C@H]1C	0.5	-13.6[16.7 µM]	-3.0	6.4	.
C[C@@H]1CN([C@H](C)CO)C(=O)c2cc(-c3cccc(C#N)c3)cnc2O[C@@H]1CN(C)C(=O)c1ccccn1	0.6	2.1[16.7 µM]	-5.2	3.9	.
C/C=C/c1ccc([C@H]2[C@@H](CNS(C)(=O)=O)N(CC3CCCC3)[C@H]2CO)cc1	2.8	0.4[16.7 µM]	-9.5	1.4	.
Nc1cc(-c2ccncc2)c[nH]c1=O	0.8	-5.0	-9.1	151.7*!	8.0
CCCCCCC[C@H](N)[C@H](O)C(=O)N(C)[C@@H](CCS(C)=O)C(=O)N[C@@H](Cc1ccc(O)cc1)C(=O)N[C@@H](Cc1ccc(O)cc1)C(=O)O (stereo partly specified)	50.4*	2.6	0.5	3.8	17.7
O=C(c1ccc2c(c1)OCO2)N1CC(=O)N2[C@@H](CO)[C@H](c3ccc(C#Cc4ccccc4)cc3)[C@@H]2C1	-2.4	.	9.9	114.3*	.
OC[C@@H]1[C@@H](c2ccccc2)C2(CN(Cc3cccnc3)C2)N1Cc1ccncc1	0.6	.	26.2*	15.1	.
COc1ccc(C)cc1S(=O)(=O)NCCC1=CCCCC1	2.0	93.4*	-3.4	-3.9	1.1
O=C(C[C@@H]1CC[C@H]2[C@@H](COC[C@@H](O)CN2C(=O)c2cccnc2)O1)NCC1CC1	.	7.2[16.7 µM]	.	.	.
C[C@H]1CN([C@@H](C)CO)C(=O)c2cc(-c3cccc(C#N)c3)cnc2O[C@@H]1CN(C)C(=O)C1CCC1	2.3	61.9[16.7 µM]	-3.1	-10.0	.
Cc1ccc(SCCNC(=O)c2ccc(C)c(S(=O)(=O)Nc3cccc(C)c3)c2)cc1	.	105.1*	.	.	6.5
O=C(c1ccccc1)c1ccc(-c2ccc(O)cc2)cc1	-8.7	91.7*	2.3	6.0	-4.8
CCOC(=O)CSC1=C(C#N)C(c2ccc(Cl)cc2)CC(=O)N1 (stereo unspecified)	-2.4	-0.9	-1.9	-2.8	0.5
Cc1ccc(S(=O)(=O)N(C)C[C@H]2Oc3ccc(NC(=O)c4ccncc4)cc3CC(=O)N([C@@H](C)CO)C[C@H]2C)cc1	0.1	-5.9[16.7 µM]	1.0	-5.7	.
CC1CC(C)CN(S(=O)(=O)c2ccc(NC(=O)c3ccc(=O)[nH]c3)cc2)C1 (stereo unspecified)	-2.2	102.3*	-6.4	0.4	2.5
COc1ccccc1S(=O)(=O)N[C@H]1CC[C@@H](CCNC(=O)C2CCCC2)O[C@@H]1CO	3.1	-17.3[16.7 µM]	-14.6	12.1	.
CCN(CC)c1ccc(/C=N/N2CCN(c3ccccc3OC)CC2)cc1	0.7	3.7	30.4*	-5.9	-0.2
Cc1ccc(C(=O)NCCNC(=O)COc2ccccc2Cl)cn1	-2.9	-13.7	-3.4	-0.5	50.8*
CCCn1c(/C=C/c2ccccc2)nc2ccccc21	.	.	.	.	2.0
